# Experimental data reported in ChEMBL document CHEMBL1145749, “Inhibition of human immunodeficiency virus reverse transcriptase by synadenol triphosphate and its E-isomer” (J Med Chem, 2003).
# pKi: −log10 of the molar value.
# How the values were obtained:
# [1] = target: Human immunodeficiency virus type 1 reverse transcriptase (Human immunodeficiency virus 1, UniProt Q72547); test: Inhibitory activity against HIV-1 Reverse transcriptase wild-type (RT wt)
# In short: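 Recombinant HIV-1 RT (wild-type, M184V or M184I) was expressed in E. coli JM109 with 1 mM IPTG for 5 h, then purified on Q and SP columns to >90% purity. Assay used MS2 RNA/22A DNA primer in 50 mM Tris-HCl pH 7.8, 6 mM MgCl2, 150 mM KCl and 0.01% Triton X-100. Synthesis was distributive, with [3H]dATP as the only nucleotide, at 37 °C. Timed aliquots were spotted on DE81 and counted by scintillation. Ki came from the abscissa intercept of the Lineweaver–Burk replot. Ratio was Ki over dATP Km.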
# [2] = target: Human immunodeficiency virus type 1 reverse transcriptase (Human immunodeficiency virus 1, UniProt Q72547, M184I); test: Inhibitory activity against HIV-1 reverse transcriptase (RT M184I)
# In short: (§1)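 Recombinant HIV-1 RT M184V or M184I was expressed in E. coli JM109 (1 mM IPTG, 5 h), purified over Q and SP columns to >90%. The template-primer was MS2 RNA/22A DNA in 50 mM Tris-HCl pH 7.8, 6 mM MgCl2, 150 mM KCl, 0.01% Triton X-100, with [3H]dATP as the sole nucleotide (distributive mode). Reactions were enzyme-started at 37 °C and sampled 4–5 times onto DE81 filters. Ki came from the abscissa intercept of the Lineweaver–Burk replot.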
# [3] = target: Human immunodeficiency virus type 1 reverse transcriptase (Human immunodeficiency virus 1, UniProt Q72547, M184V); test: Inhibitory activity against HIV-1 reverse transcriptase (RT M184V); in short: as §1
Compound,pKi [1],pKi [2],pKi [3]
Nc1ncnc2c1ncn2/C=C1/CC1COP(=O)(O)OP(=O)(O)OP(=O)(O)O (stereo not given),6.49,,
Nc1ncnc2c1ncn2[C@H]1CC[C@@H](COP(=O)(O)OP(=O)(O)OP(=O)(O)O)O1 [DDA-TRIPHOSPHATE],6.29,5.92,6.30
Nc1ncnc2c1ncn2/C=C1\CC1COP(=O)(O)OP(=O)(O)OP(=O)(O)O (stereo not given),5.00,,
